Most compounds without a hit are left out; they make up all but 1.9% or so of the library.
NR2E3 ag-1 – inhibitors of NR2E3-RetCOR corepressor binding, primary screen, NR2E3 agonist project, biochemical, TR-FRET, GST-NR2E3, biotin-RetCOR; Photoreceptor-specific nuclear receptor (Homo sapiens), Q9Y5X4; inhibition of corepressor binding, % at 4.78 µM; AID 2300, 2010; 320,000 tested, 0.12% active; 1536-well;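 active = percent inhibition above the cutoff of mean plus 3 SD of all tested compounds, set per screening campaign, cut at about 20% in these data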;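 note: 0% = DMSO wells and 100% = biotin wells as full block of FRET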
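Material – GST-tagged NR2E3 plus biotinylated RetCOR corepressor · Quantity – NR2E3 fusion 1.35 nM · Times – 5 h incubation at 4 °C · Medium – pH 7.5 Tris-based buffer · Technique – TR-FRET, Eu(K)-anti-GST donor, streptavidin-D2 acceptor, ex 340, em 617/671 nm · Benchmarks – high control biotin, low control 0.6% DMSO · Format – 1536-well plates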
MT1-MMP act inh – blockers of MT1-MMP proenzyme processing, primary screen, HT1080 RFP-PRO-GFP cells, GFP/RFP fluorescence | GFP/RFP ratio fluorescence, overnight; percent of plate control window, DMSO zero | GFP/RFP ratio change, % at 20 µM | 360,000 tested, 0.061% active | AID 651647, 2012;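 active = GFP/RFP ratio change of at least 30% with cell ATP level not reduced by more than half and red fluorescence within 50% of control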
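Assay system: HT1080 RFP-PRO-GFP cells. Benchmarks: DMSO vehicle wells and RFP-L50D-GFP reporter cell wells. Times: overnight cell settling, then overnight compound exposure, 37 °C, 5% CO2. Compound: 20 µM single dose, 1% DMSO. Read-out basis: GFP/RFP fluorescence ratio.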
SKN-1 inh – suppressors of acrylamide-induced Pgst-4::GFP reporter in worms, primary screen, SKN-1 inhibitor project, whole organism, uHTS, GFP/RFP fluorescence ratio, strain VP596 | 360,000 tested, 0.49% active | AID 624304, 2012 | inhibition, % at 21.8 µM | C. elegans VP596 Pgst-4::GFP/RFP ratio, 24 h;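 active = interference check ratio from 0.5 to 1.5 plus GFP to RFP signal ratio inhibition reaching or exceeding a fixed threshold, cut at about 30% in these data, passing the limit was not always enough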
PG9 binder – binders of HIV-1 gp120 antibody PG9, primary screen, biochemical, TR-FRET | 360,000 tested, 0.43% active | TR-FRET gp120-PG9 antibody binding | HIV-1 gp120 / PG9 antibody interaction | inhibition, % at 6.7 µM; in the data active = inhibition above about 8.5%
NR1D1 modulator – modulators of Rev-erb alpha DNA binding, primary screen, biochemical, FITC-DNA, fluorescence polarization, uHTS. Nuclear receptor subfamily 1 group D member 1 (Homo sapiens), P20393. Rev-erbα–FITC-DNA binding, 90 min. activity, % at 10 µM. 370,000 tested, 0.79% active;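 active = activity above about 14%, limit read from the data; passing the limit was not always enough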;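 note: 0% = DMSO wells with 35 nM protein and 100% = DMSO wells with 750 nM protein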
Target sequence (P20393 whole entry, looked up): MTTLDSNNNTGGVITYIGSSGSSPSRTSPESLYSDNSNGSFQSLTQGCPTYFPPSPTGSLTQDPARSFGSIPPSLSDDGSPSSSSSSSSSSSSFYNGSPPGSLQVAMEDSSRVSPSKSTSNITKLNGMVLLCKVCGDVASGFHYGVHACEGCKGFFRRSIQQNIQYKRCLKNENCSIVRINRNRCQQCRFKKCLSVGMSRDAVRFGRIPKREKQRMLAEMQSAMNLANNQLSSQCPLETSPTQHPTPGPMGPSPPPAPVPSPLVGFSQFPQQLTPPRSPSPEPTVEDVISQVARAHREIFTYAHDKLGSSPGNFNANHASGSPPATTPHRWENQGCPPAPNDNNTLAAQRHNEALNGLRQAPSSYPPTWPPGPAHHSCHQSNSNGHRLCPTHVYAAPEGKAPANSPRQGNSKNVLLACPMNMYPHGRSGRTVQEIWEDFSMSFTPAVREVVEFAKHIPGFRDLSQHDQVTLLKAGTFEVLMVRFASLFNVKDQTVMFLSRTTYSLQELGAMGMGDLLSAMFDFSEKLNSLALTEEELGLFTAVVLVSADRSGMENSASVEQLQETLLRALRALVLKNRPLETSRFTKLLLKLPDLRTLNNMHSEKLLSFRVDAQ
NR2E3 ag-2 – NR2E3 agonists in two-hybrid cells, primary screen, cell-based, luminescence, CHO-S, Gal4-NCOR/VP16-NR2E3; inhibition of corepressor binding, % at 3.98 µM; luciferase; Photoreceptor-specific nuclear receptor (Homo sapiens), Q9Y5X4; 360,000 tested, 0.35% active;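 active = inhibition above the mean of all tested compounds plus 3 SD, cut at about 70% in these data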;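 note: 0% = DMSO with NR2E3 transfected cells and 100% = cells lacking NR2E3 construct; higher means lower luciferase signal from less NR2E3 corepressor binding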
Rev-erbA confirm – modulators of Rev-erb alpha DNA binding, confirmation, biochemical, FITC-DNA, fluorescence polarization, single point | shares compounds with NR1D1 modulator | activation, % at 25 µM | 3,000 tested, 61% active | 90 min | AID 1259319, 2017;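 active = activation at or above a set limit, or at least 3 SD above the negative control mean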;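 note: 0% = 35 nM protein with DMSO and 100% = 750 nM protein high control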
RORg DNA counter – modulation of RORgamma DNA binding, dose response, counter-screen for Rev-erb alpha modulator project, biochemical, fluorescence polarization, FITC-DNA | shares compounds with NR1D1 modulator | purified RORgamma protein-FITC-DNA binding | IC50, µM | 910 tested, 8% active | AID 1259320, 2017;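 active = Compounds whose fitted half-maximal concentration for disrupting protein-DNA binding is below 10 micromolar; the record names Rev-erb in its text, so the target is in doubt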
* hit, by the source's call; / = no result shown.

SMILES	NR2E3 ag-1	MT1-MMP act inh	SKN-1 inh	PG9 binder	NR1D1 modulator	NR2E3 ag-2	Rev-erbA confirm	others
Cc1nc(N2CCN(c3ccccn3)CC2)c2c(C)c(C(=O)Nc3c(C)cc(Br)cc3C)sc2n1	-0.1	-2.7	4.6	-1.8	28.2*	10.1	-11.6
CCSc1nnc(-c2ccc(Cl)cc2)c2ccccc12	3.5	-5.0	-8.8	1.1	239.1*	-4.5	288.7*	RORg DNA counter=>40
Cc1ccc(CN2CCCCC(NC(=O)c3ccc(N(C)C)cc3)C2=O)cc1 (stereo unspecified)	/	/	/	/	1.9	/	/
COc1ccc(-c2cc(NC=O)c3ncc(-c4cccc(C(=O)NCCN(C)C)c4)n3c2)c(OC)c1	/	-5.1	-16.0	0.2	4.3	-28.6	/
COc1cc(OC)cc(C(=O)Nc2nc3ccc(S(C)(=O)=O)cc3s2)c1	0.2	2.5	2.4	2.2	33.1*	-51.8	21.3*
O=S(=O)(c1ccc(F)cc1)N1CCCc2nc(-c3ccccc3)ccc21	/	/	/	0.8	4.5	/	/
COc1ccccc1Oc1ccc2c(c1)C(=O)N(c1ccccc1)C2=O	-2.5	2.7	9.3	1.0	67.2*	-25.6	47.9*	RORg DNA counter=>40
O=[N+]([O-])c1ccc(Nc2ccccc2O)c2nonc12	/	-135.6	29.7	-17.4	31.8*	-9.9	19.6*
COc1ccc(C(=O)CN2C(=O)NC3(CCCc4ccccc43)C2=O)c(OC)c1 (stereo unspecified)	0.2	-0.2	10.7	2.1	23.0*	12.2	10.3
COc1ccccc1N=C1NC(=O)/C(=C/c2ccc(N(C)C)cc2)S1	-0.2	-171.4	16.9	-3.5	25.2*	-84.2	12.9
Fc1ccc(CSc2ncnc3c2oc2ccccc23)cc1	-1.5	0.7	-2.0	2.0	289.9*	-2.2	283.8*	RORg DNA counter=>40
COC(=O)c1ccc2nc(NC(=O)C3CCCCC3)sc2c1	3.9	6.7	2.2	-3.3	16.9*	-105.3	19.3*
Cc1ccc(OCC(=O)Nc2ccc(Cl)cc2)c(-n2nc3ccccc3n2)c1	2.9	4.5	9.5	0.0	68.5*	-4.5	10.0
C#CCNC(=O)C[C@H]1C[C@@]2(C(=O)OC)C(=C[C@H](COCc3ccccc3)O[C@@H]2C)N(CCC2=CCCCC2)C1=O	/	/	/	0.6	3.2	/	/
Cc1cc2nc3c(=O)[nH]c(=O)nc-3n(C[C@H](O)[C@H](O)[C@H](O)COP(=O)(O)OP(=O)(O)OC[C@H]3O[C@@H](n4cnc5c(N)ncnc54)[C@H](O)[C@@H]3O)c2cc1C	/	/	/	/	5.8	/	/
CN(C)S(=O)(=O)c1cccc2c1C(=O)c1ccccc1C2=O	1.8	0.9	-2.7	-0.5	-7.9	-8.9	/
COc1ccc(N2C(=O)c3cc4ccccc4cc3C2=O)cc1	0.7	2.3	6.0	-1.2	10.9	-16.8	/
O=C1CCCN1CCCNc1nc2c(S(=O)(=O)c3ccc(Br)cc3)nnn2c2ccccc12	0.1	-0.1	16.7	1.5	30.6*	-6.0	5.9
Cc1ccc(-n2nc3ccc(NC(=O)c4cccc([N+](=O)[O-])c4C)cc3n2)cc1	0.8	0.3	7.4	0.2	26.4*	-75.9	-0.4
O=C(COc1ccc2ccccc2c1)NNC(=O)Cc1ccccc1	-104.4	4.2	5.2	-28.5	35.3*	-19.6	28.8*
O=C(O)c1cc(-c2cccs2)nc2ccc(F)cc12	4.5	-2.1	-0.1	4.2	-1.0	-18.2	/
COc1ccc(CSc2nnc(SCc3ccccc3)s2)cc1	/	/	/	/	2.5	/	/
